Assay results published in article PMC7274092 (Nature biomedical engineering, 2020).

Key:
[1] = Diffusion-ordered NMR spectroscopy; assay type: physicochemical; settings: approximated from DOSY diffusion rate by the Stokes-Einstein relationship
liver and kidney = assay: Biocompatibility of CB[7]-PEG in healthy rats; assay type: in vivo, Sprague Dawley rats; settings: s.c. 0.2 mg/kg once daily for six weeks, n=4
In short: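 Healthy 10-week-old Sprague Dawley rats (n=4) received CB[7]-PEG at 0.2 mg/kg s.c. in PBS (pH 7.4) once daily for six weeks. […] Blood chemistry was run on an automated analyzer from samples taken on days 14, 28 and 42. At endpoint, liver and kidney were collected for single-blinded histopathology.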

[2] = insulin hexamer, for comparison; cited from earlier work

Molecule | hydrodynamic radius (Rh) [1] [nm] | other results
CC[C@H](C)[C@H](NC(=O)[C@@H]1CCCN1C(=O)CNC(=O)[C@H](Cc1ccccc1)NC(=O)[C@H](CC(N)=O)NC(=O)[C@H](CC(N)=O)NC(=O)[C@H](CO)NC(=O)[C@H](CO)NC(=O)[C@H](Cc1c[nH]cn1)NC(=O)[C@@H](NC(=O)[C@H](CC(C)C)NC(=O)[C@H](Cc1ccccc1)NC(=O)[C@H](CC(N)=O)NC(=O)[C@H](C)NC(=O)[C@H](CC(C)C)NC(=O)[C@H](CCCNC(=N)N)NC(=O)[C@H](CCC(N)=O)NC(=O)[C@@H](NC(=O)[C@H](C)NC(=O)[C@@H]1CSSC[C@H](NC(=O)[C@@H](N)CCCCN)C(=O)N[C@@H](CC(N)=O)C(=O)N[C@@H]([C@@H](C)O)C(=O)N[C@@H](C)C(=O)N[C@@H]([C@@H](C)O)C(=O)N1)[C@@H](C)O)C(C)C)C(=O)N[C@@H](CC(C)C)C(=O)N1CCC[C@H]1C(=O)N1CCC[C@H]1C(=O)N[C@H](C(=O)N[C@@H](CC(N)=O)C(=O)N[C@H](C(=O)NCC(=O)N[C@@H](CO)C(=O)N[C@@H](CC(N)=O)C(=O)N[C@H](C(=O)N[C@@H](Cc1ccc(O)cc1)C(N)=O)[C@@H](C)O)C(C)C)[C@@H](C)O [pramlintide] | 1.2 | –
cucurbit[7]uril-conjugated polyethylene glycol [CB[7]-PEG] | – | blood chemistry and liver/kidney histopathology vs untreated controls (liver and kidney): No differences
insulin aspart | ~2.2 | –
insulin hexamer: hexameric association state of insulin | – | hydrodynamic radius [2]: approximately 2.8 nm
